Each block holds one compound with its values, some of them ahead of it.
How the values were obtained:
Felis catus [1] = organism: Felis catus; assay: Compound was evaluated for inotropic activity in cat papillary muscles at concentration of (10e -6)M; assay type: functional, Papillary muscle
In short: (§1)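 Isolated cat papillary muscles under 1.0 g base-line tension, field-stimulated with square-wave pulses (2.0 ms, 12/min, 20% above threshold). Equilibrated 60 min. Each muscle was checked with 10^-6 M isoproterenol for 3 min and rejected if the response was under 120% of control, then washed and stabilized 30 min. Test compound given cumulatively (10^-7–10^-4 M) at 30-min intervals; contractility increase recorded.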

Canis familiaris [2] = assay: Evaluated for percent increase in heart rate in anesthetized dogs; assay type: functional, Canis lupus familiaris
In short: (§2)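 Right ventricular contractility measured by strain-gauge arch at 50 g tension; femoral arterial pressure and heart rate also recorded. Increasing log doses given iv at 5-min intervals, with peak responses recorded. ED50 by linear regression (mean ± SEM). Heart rate and MAP are % changes at the inotropic ED50.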

Canis familiaris [3] = assay: Tested for cardiovascular contractility in anesthetized dogs; assay type: functional; details: Canis lupus familiaris; in short: as §2
Canis familiaris [4] = assay: Evaluated for percent decrease in maximum arterial blood pressure in anesthetized dogs; assay type: functional, Canis lupus familiaris; in short: as §2
Canis familiaris [5] = assay: Compound was tested for cardiovascular profile in conscious dogs at dose of 500 ug/kg po; assay type: functional, Canis lupus familiaris, Heart
In short: (§3)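 Conscious, chronically instrumented dogs fasted 18 h; drug or lactose placebo given orally in 000 gelatin capsules. Contractility index was LV dP/dt60 (first derivative of left ventricular pressure at 60 mmHg); heart rate and LV systolic pressure also monitored.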

Felis catus [6] = organism: Felis catus; assay: Compound was evaluated for inotropic activity in cat papillary muscles at concentration of (10e -4)M; assay type: functional, Muscle tissue; in short: as §1
Felis catus [7] = organism: Felis catus; assay: Compound was evaluated for inotropic activity in cat papillary muscles at concentration of (10e -5)M; assay type: functional, Papillary muscle; in short: as §1
Canis familiaris [8] = assay: Compound was evaluated for percent increase in heart rate in anesthetized dogs; assay type: functional, Canis lupus familiaris
In short: as §2, with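 “Mongrel dogs of either sex (7–14 kg), pentobarbital-anesthetized (35 mg/kg iv), ventilated, kept at 37–38 °C. Right” for “Right”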

Canis familiaris [9] = assay: Compound was evaluated for percent decrease in maximum arterial blood pressure in anesthetized dogs; assay type: functional, Canis lupus familiaris, Artery; parameters: scale not given: the % may be the effect or the level left
In short: as §2, with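 “Mongrel dogs of either sex (7–14 kg), pentobarbital-anesthetized (35 mg/kg iv), ventilated, kept at 37–38 °C. Right” for “Right”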

Canis familiaris [10] = assay: Compound was tested for cardiovascular profile in conscious dogs at dose of 50 ug/kg po
Canis familiaris [11] = assay: Compound was tested for cardiovascular profile in conscious dogs at dose of 25 ug/kg po
Felis catus [12] = organism: Felis catus; assay: Compound was evaluated for inotropic activity in cat papillary muscles at concentration of (10e-6) M; assay type: functional, Papillary muscle; in short: as §1
Felis catus [13] = organism: Felis catus; assay: Compound was evaluated for inotropic activity in cat papillary muscles at concentration of (10e-5) M; assay type: functional, Papillary muscle; in short: as §1
Canis familiaris [14] = assay: Compound was tested for cardiovascular profile in conscious dogs at dose of 400 ug/kg po
Canis familiaris [15] = assay: Compound was tested for cardiovascular profile in conscious dogs at dose of 100 ug/kg po
[16] = Half-life measured by the effect on contractility after oral administration of 25 ug/kg in dog; details: in vivo, 0.025 mg/kg
[17] = Oral bioavailability determined in dog; assay type: ADME, organism-based, Canis lupus familiaris; details: in vivo
Half-life in dog = details: in vivo
Canis familiaris [18] = assay: Percent increase in contractility by administration of 500 ug/kg in conscious dog model; assay type: functional, Canis lupus familiaris
In short: as §3, with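 “monitored. Peak response generally taken 150 min post-dose; mean ± SEM of four experiments.” for “monitored.”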

SMILES: O=C1CCC(c2ccc3c(c2)CCC(=O)N3)=NN1
Control (Felis catus [1]): 150%
Increase (Canis familiaris [2]): 18.5%
ED50 (Canis familiaris [3]): 0.0033 mg/kg
Decrease (Canis familiaris [4]): 8.7%
Percent of control (Canis familiaris [5]): 157%
Contractile force (% of control) (Felis catus [6]): 154%
Contractility (% of control) (Felis catus [7]): 156%

SMILES: CC1CC(c2ccc3c(c2)C(C)(C)C(=O)N3)=NNC1=O (stereo not drawn)
Increase (Canis familiaris [2]): 13%
ED50 (Canis familiaris [3]): 0.015 mg/kg
Decrease (Canis familiaris [4]): 20%

SMILES: CCC1(CC)C(=O)Nc2ccc(C3=NNC(=O)CC3)cc21
Increase (Canis familiaris [2]): 8.9%
ED50 (Canis familiaris [3]): 0.741 mg/kg
Decrease (Canis familiaris [4]): 7.5%

SMILES: CC1CC(=O)NN=C1c1ccc2c(c1)C(C)(C)C(=O)N2C (stereo not drawn)
Increase (Canis familiaris [2]): 21.4%
ED50 (Canis familiaris [3]): 0.0044 mg/kg
Decrease (Canis familiaris [4]): 26%

SMILES: CN1N=C(c2ccc3c(c2)CC(=O)N3)CCC1=O
Increase (Canis familiaris [2]): 11%
ED50 (Canis familiaris [3]): 0.271 mg/kg
Decrease (Canis familiaris [4]): 7%

SMILES: CC1CC(=O)NN=C1c1ccc2c(c1)C(C)(C)C(=O)N2 (stereo not drawn)
Control (Canis familiaris [8]): 16%
ED50 (Canis familiaris [3]): 0.0032 mg/kg
Control (Canis familiaris [9]): 26%
Control (Canis familiaris [10]): 150%

SMILES: CCC1C(=O)Nc2ccc(C3=NNC(=O)CC3)cc21 (stereo not drawn)
Increase (Canis familiaris [2]): 18%
ED50 (Canis familiaris [3]): 0.071 mg/kg
Decrease (Canis familiaris [4]): 12%

SMILES: O=C1CCC(c2ccc3c(c2)CCCC(=O)N3)=NN1
Control (Felis catus [1]): 121%
Increase (Canis familiaris [2]): 12%
ED50 (Canis familiaris [3]): 0.0052 mg/kg
Decrease (Canis familiaris [4]): 18%
Percent of control (Canis familiaris [5]): 131%
Contractile force (% of control) (Felis catus [6]): 139%
Contractility (% of control) (Felis catus [7]): 137%

SMILES: CN1C(=O)C(C)(C)c2cc(C3=NNC(=O)CC3)ccc21
Increase (Canis familiaris [2]): 8%
ED50 (Canis familiaris [3]): 0.052 mg/kg
Decrease (Canis familiaris [4]): 13%

SMILES: CC(=O)Nc1ccc(C2=NNC(=O)CC2C)cc1 (stereo not drawn)
Control (Canis familiaris [11]): 170%
Increase (Canis familiaris [2]): 11.7%
ED50 (Canis familiaris [3]): 0.002 mg/kg
Decrease (Canis familiaris [4]): 16.6%
Contractile force (% of control) (Felis catus [6]): 216%
Control (Felis catus [12]): 167%
Control (Felis catus [13]): 183%

SMILES: CC(=O)Nc1ccc(C2=NNC(=O)CC2)cc1
Increase (Canis familiaris [2]): 5%
ED50 (Canis familiaris [3]): 0.0116 mg/kg
Decrease (Canis familiaris [4]): 6%
Percent of control (Canis familiaris [5]): 132%
Contractile force (% of control) (Felis catus [6]): 141%
Contractility (% of control) (Felis catus [7]): 128%

SMILES: CCCC1(C)C(=O)Nc2ccc(C3=NNC(=O)CC3)cc21 (stereo not drawn)
Increase (Canis familiaris [2]): 9.3%
ED50 (Canis familiaris [3]): 0.0198 mg/kg
Decrease (Canis familiaris [4]): 9.6%

SMILES: CC1C(=O)Nc2ccc(C3=NNC(=O)CC3)cc21 (stereo not drawn)
Control (Canis familiaris [11]): 141%
Increase (Canis familiaris [2]): 8%
ED50 (Canis familiaris [3]): 0.0096 mg/kg
Decrease (Canis familiaris [4]): 21.8%

SMILES: Cc1cc(C2=NNC(=O)CC2)cc2c1NC(=O)C2(C)C
Increase (Canis familiaris [2]): 8.5%
ED50 (Canis familiaris [3]): 0.0095 mg/kg
Decrease (Canis familiaris [4]): 17%

SMILES: CCC1(C)C(=O)Nc2ccc(C3=NNC(=O)CC3C)cc21 (stereo not drawn)
Increase (Canis familiaris [2]): 11%
ED50 (Canis familiaris [3]): 0.0148 mg/kg
Decrease (Canis familiaris [4]): 20%

SMILES: CCC1(C)C(=O)Nc2ccc(C3=NNC(=O)CC3)cc21 (stereo not drawn)
Increase (Canis familiaris [2]): 2%
ED50 (Canis familiaris [3]): 0.022 mg/kg
Decrease (Canis familiaris [4]): 3.1%
Control (Canis familiaris [14]): 149%

SMILES: CN1C(=O)CCc2cc(C3=NNC(=O)CC3)ccc21
Increase (Canis familiaris [2]): 26%
ED50 (Canis familiaris [3]): 0.0124 mg/kg
Decrease (Canis familiaris [4]): 21%
Control (Canis familiaris [15]): 134%

SMILES: CC1(C)CC(=O)Nc2ccc(C3=NNC(=O)CC3)cc21
Increase (Canis familiaris [2]): 5.9%
ED50 (Canis familiaris [3]): 0.086 mg/kg
Decrease (Canis familiaris [4]): 15%
Percent of control (Canis familiaris [5]): 133%

SMILES: O=C1CCC(c2ccc3c(c2)CC(=O)N3)=NN1
Control (Felis catus [1]): 116%
Increase (Canis familiaris [2]): 5.6%
ED50 (Canis familiaris [3]): 0.024 mg/kg
Decrease (Canis familiaris [4]): 4.3%
Percent of control (Canis familiaris [5]): 164%
Contractile force (% of control) (Felis catus [6]): 152%
Contractility (% of control) (Felis catus [7]): 147%

SMILES: Cc1cc2c(cc1C1=NNC(=O)CC1)C(C)(C)C(=O)N2
Increase (Canis familiaris [2]): 7.9%
ED50 (Canis familiaris [3]): 0.04 mg/kg
Decrease (Canis familiaris [4]): 0.5%

SMILES: CC1(C)Cc2cc(C3=NNC(=O)CC3)ccc2NC1=O
Increase (Canis familiaris [2]): 8.5%
ED50 (Canis familiaris [3]): 0.021 mg/kg
Decrease (Canis familiaris [4]): 3%
Percent of control (Canis familiaris [5]): 116%

SMILES: O=C1CCC(c2ccc3c(c2)CCCN3)=NN1
Increase (Canis familiaris [2]): 37%
ED50 (Canis familiaris [3]): 0.257 mg/kg
Decrease (Canis familiaris [4]): 12%

SMILES: O=C1CCC(c2ccc(-n3ccnc3)cc2)=NN1 [IMAZODAN]
Increase (Canis familiaris [2]): 9.5%
ED50 (Canis familiaris [3]): 0.046 mg/kg
Decrease (Canis familiaris [4]): 18%
Contractile force (% of control) (Felis catus [6]): 173%
Contractility (% of control) (Felis catus [7]): 147%

half-life [16]: > 8 h
bioavailability [17]: 100%
half-life (Half-life in dog): 14 h
SMILES: CC1(C)C(=O)Nc2ccc(C3=NNC(=O)CC3)cc21 [INDOLIDAN]
Control (Felis catus [1]): 134%
Control (Canis familiaris [11]): 151%
Increase (Canis familiaris [2]): 11.8%
ED50 (Canis familiaris [3]): 0.0068 mg/kg
Decrease (Canis familiaris [4]): 15.2%
Contractile force (% of control) (Felis catus [6]): 169%
Contractility (% of control) (Felis catus [7]): 164%

SMILES: Cc1[nH]c(=O)c(C#N)cc1-c1ccncc1 [MILRINONE]
Increase (Canis familiaris [2]): 9%
ED50 (Canis familiaris [3]): 0.037 mg/kg
Decrease (Canis familiaris [4]): 8%
Percent of control (Canis familiaris [5]): 162%
Contractile force (% of control) (Felis catus [6]): 158%
Increase (Canis familiaris [18]): 62%
Control (Felis catus [13]): 148%

Reference: ChEMBL document CHEMBL1123221, “Dihydropyridazinone cardiotonics: the discovery and inotropic activity of 1,3-dihydro-3,3-dimethyl-5-(1,4,5,6-tetrahydro-6-oxo-3-pyridazinyl)-2H -indol-2-one” (J Med Chem, 1986)
